# Test results as given in ChEMBL document CHEMBL1828604, “Antifungal activity of a series of 1,2-benzisothiazol-3(2H)-one derivatives” (Bioorg Med Chem, 2011).
# Key:
# [1] = system: Clavispora lusitaniae; experiment: Antifungal activity against Candida lusitaniae after 24 hrs by broth microdilution method; assay type: functional
# Method in brief: (§1)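 Broth microdilution per CLSI M27-A3 and M38-A2. 1000 cells per well in RPMI (final 100 µL) with two-fold compound dilutions from 0.1 to 50 µg/ml. MIC-50 is the lowest concentration that cuts growth to half the OD of the untreated control. Candida species are clinical strains. A. fumigatus strain is AF-294.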
# [2] = Antifungal activity against Candida apicola after 24 hrs by broth microdilution method; assay type: functional; method in brief: as §1
# [3] = system: Candida tropicalis; experiment: Antifungal activity against Candida tropicalis after 24 hrs by broth microdilution method; assay type: functional; method in brief: as §1
# [4] = system: Candida parapsilosis; experiment: Antifungal activity against Candida parapsilosis after 24 hrs by broth microdilution method; assay type: functional; conditions: Lodderomyces parapsilosis; method in brief: as §1
# [5] = system: Meyerozyma guilliermondii; experiment: Antifungal activity against Candida guilliermondii after 24 hrs by broth microdilution method; assay type: functional; method in brief: as §1
# [6] = system: Candida albicans; experiment: Antifungal activity against Candida albicans CAF-2 after 24 hrs by broth microdilution method; assay type: functional; conditions: CAF-2, 24 h
# Method in brief: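 Broth microdilution per CLSI M27-A3: 1000 cells per well in RPMI, two-fold compound dilutions from 0.1 to 50 μg/ml, final volume 100 μL RPMI. MIC-50 is the lowest concentration that inhibits growth to half the OD of the untreated control.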
# [7] = system: Cryptococcus neoformans; experiment: Antifungal activity against Cryptococcus neoformans JEC-21 after 72 hrs by broth microdilution method; assay type: functional; conditions: JEC-21, 72 h; method in brief: as §1
# [8] = system: Nakaseomyces glabratus; experiment: Antifungal activity against Candida glabrata after 24 hrs by broth microdilution method; assay type: functional; method in brief: as §1
# [9] = system: Aspergillus fumigatus; experiment: Antifungal activity against Aspergillus fumigatus AF-294 after 48 hrs by broth microdilution method; conditions: AF-294, 48 h
# [10] = system: Cryptococcus neoformans; experiment: Antifungal activity against Cryptococcus neoformans H-99 after 72 hrs by broth microdilution method; assay type: functional; conditions: H-99, 72 h; method in brief: as §1
# [11] = Cytotoxicity against human HepG2 cells after 48 hrs by neutral red cell viability assay; assay type: cell-based
# Method in brief: (§2)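 Neutral red viability assay on HepG2 human hepatoma cells at defined compound concentrations, exposure 24, 48 or 72 h. CC-50 was calculated from the viability data.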
# [12] = Cytotoxicity against human HepG2 cells after 72 hrs by neutral red cell viability assay; assay type: cell-based; method in brief: as §2
# [13] = system: Huh-7; experiment: Cytotoxicity against human HuH7 cells by MTT assay; assay type: cell-based
# [14] = Cytotoxicity against human HepG2 cells after 24 hrs by neutral red cell viability assay; assay type: cell-based; method in brief: as §2
# [15] = Ratio of CC50 for human HepG2 cells to MIC50 for antifungal activity; assay type: functional
# [16] = system: HepG2; experiment: Cytotoxicity against human HepG2 cells by MTT assay; assay type: cell-based
# Method in brief: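 MTT viability assay at defined compound concentrations in human hepatoma cell lines HepG2 and Huh7.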
compound,measurement,setting,value
OC(Cn1cncn1)(Cn1cncn1)c1ccc(F)cc1F [FLUCONAZOLE],MIC50,[1],3.2 µg/mL
same,MIC50,[2],0.2 µg/mL
same,MIC50,[3],16 µg/mL
same,MIC50,[4],0.4 µg/mL
same,MIC50,[5],6.4 µg/mL
same,MIC50,[6],0.2 µg/mL
same,MIC50,[7],> 64 µg/mL
same,MIC50,[8],3.2 µg/mL
same,MIC50,[9],16 µg/mL
same,MIC50,[10],> 64 µg/mL
CN(Cc1ccccc1)C(=O)Cn1sc2ccccc2c1=O,MIC50,[1],1.6 µg/mL
same,CC50 at 48 h,[11],25.7 µg/mL
same,CC50 at 72 h,[12],23.2 µg/mL
same,MIC50,[2],1.6 µg/mL
same,MIC50,[3],1.6 µg/mL
same,MIC50,[4],1.6 µg/mL
same,MIC50,[5],1.6 µg/mL
same,Activity,[13],Toxic
same,MIC50,[6],1.6 µg/mL
same,MIC50,[7],1.6 µg/mL
same,CC50 at 24 h,[14],62.2 µg/mL
same,MIC50,[8],1.6 µg/mL
same,Ratio,[15],15
same,MIC50,[9],12.5 µg/mL
same,Activity,[16],Toxic
same,MIC50,[10],1.6 µg/mL
COC(=O)c1ccccc1NC(=O)Cn1sc2ccccc2c1=O,MIC50,[6],6.4 µg/mL
COc1ccc(CNC(=O)Cn2sc3ccccc3c2=O)cc1,MIC50,[6],3.2 µg/mL
O=C(Cn1sc2ccccc2c1=O)NCc1ccccc1,MIC50,[6],3.2 µg/mL
CC(C(=O)N(C)Cc1ccccc1)n1sc2ccccc2c1=O (racemic),MIC50,[6],25 µg/mL
O=C(Cn1sc2ccccc2c1=O)NC12CC3CC(CC(C3)C1)C2,MIC50,[6],3.2 µg/mL
O=C(Cn1sc2ccccc2c1=O)Nc1nccs1,MIC50,[6],> 50 µg/mL
CCN(Cc1ccccc1)C(=O)Cn1sc2ccccc2c1=O,MIC50,[6],6.4 µg/mL
COc1cccc(CNC(=O)Cn2sc3ccccc3c2=O)c1,MIC50,[6],3.2 µg/mL
COC(=O)c1cccc(NC(=O)Cn2sc3ccccc3c2=O)c1,MIC50,[6],12.5 µg/mL
O=C(Cn1sc2ccccc2c1=O)NCCN1CCOCC1,MIC50,[6],> 50 µg/mL
O=C(Cn1sc2ccccc2c1=O)NCCc1ccccc1,MIC50,[6],> 50 µg/mL
C[C@@H](NC(=O)Cn1sc2ccccc2c1=O)c1ccccc1,MIC50,[6],6.4 µg/mL
CC(C(=O)NCc1ccccc1)n1sc2ccccc2c1=O (racemic),MIC50,[6],> 50 µg/mL
CCN(CC)C(=O)Cn1sc2ccccc2c1=O,MIC50,[6],> 50 µg/mL
CN(C(=O)Cn1sc2ccccc2c1=O)c1ccccc1,MIC50,[6],> 50 µg/mL
O=C(Cn1sc2ccccc2c1=O)NCc1ccc(F)cc1,MIC50,[6],1.6 µg/mL
O=C(Cn1sc2ccccc2c1=O)Nc1ccccc1,MIC50,[6],6.4 µg/mL
C[C@H](NC(=O)Cn1sc2ccccc2c1=O)c1ccccc1,MIC50,[6],6.4 µg/mL
